IMP-1 inhibitor = inhibitors of Pseudomonas aeruginosa IMP-1 metallo-beta-lactamase; inhibition, % at 5.6 µM; AID 1556; hit rate 0.45% among 290,000; purified IMP-1, nitrocefin hydrolysis, epi-absorbance fluorescence;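 active means inhibition above the mean plus 3 SD of all compounds in the same screening run, cut at about 4.5% in these data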;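 further: 0% = IMP-1 with DMSO and 100% = DMSO wells lacking enzyme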
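system = purified recombinant IMP-1 beta-lactamase | amount = 0.2 nM IMP-1, as dispensed | medium = HEPES buffer pH 7.1 with ZnSO4 and Brij 35 | times = 25 °C, 15 min preincubation, 25 min reaction | detection = plate fluorescence quenching by hydrolysis product, ex 480/em 530 nm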
PKA-R1A act = PKA-R1A complex activation | activation, % at 11.4 µM | hit rate 0.083% among 340,000 | P00514+P68181 | PKA-R1A dissociation, Cy5-IP20 fluorescence polarization; scaled: DMSO 0%, 113 µM cGMP 100%;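 active means percent activation above the mean of all tested compounds plus 3 SD, cut at about 19% in these data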;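 further: higher means more PKAc released from R1A so a rise in polarization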
VIM-2 inh = blocks Pseudomonas aeruginosa VIM-2 metallo-beta-lactamase. purified VIM-2, nitrocefin hydrolysis, epi-absorbance fluorescence. inhibition, % at 5.6 µM. hit rate 0.89% among 290,000. AID 1527;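 active means inhibition above the mean of all tested compounds plus 3 SD, cutoff set per screening run, cut at about 7.5% in these data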;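 further: red hydrolysis product quenches plate fluorescence so inhibitors raise well fluorescence; 0% = enzyme with DMSO and 100% = DMSO without enzyme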
bovine MsrA act = activators of bovine methionine sulfoxide reductase A. purified bovine MsrA, absorbance read-out. activation, % at 10.6 µM. hit rate 0.3% among 360,000. AID 602163; in the data active means activation above about 7.5%;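 further: 0% = vehicle and 100% = reference activator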
MsrA inh = bovine MsrA inhibition; purified bovine MsrA, absorbance read-out; inhibition, % at 15.5 µM; hit rate 0.75% among 360,000; AID 651718; in the data active means inhibition above about 4.5%;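 further: 0% = vehicle wells with enzyme and 100% = reference inhibitor wells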
PKA-R2B act = activates the human PKA-R2B holoenzyme complex; P22694+P31323; PKA-R2B holoenzyme dissociation, Cy5-IP20 fluorescence polarization; R2B truncated from residue 108, S112A mutant; 0% DMSO only, 100% 113 µM cGMP; activation, % at 11.4 µM; AID 504700; hit rate 0.079% among 340,000;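 active means activation above a cutoff set at the mean over all compounds plus 3 SD, cut at about 18% in these data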;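 further: higher means more holoenzyme dissociation and a rise in polarization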
Target sequence (P31323 whole entry, looked up, other chains not shown, the tested form may be a part): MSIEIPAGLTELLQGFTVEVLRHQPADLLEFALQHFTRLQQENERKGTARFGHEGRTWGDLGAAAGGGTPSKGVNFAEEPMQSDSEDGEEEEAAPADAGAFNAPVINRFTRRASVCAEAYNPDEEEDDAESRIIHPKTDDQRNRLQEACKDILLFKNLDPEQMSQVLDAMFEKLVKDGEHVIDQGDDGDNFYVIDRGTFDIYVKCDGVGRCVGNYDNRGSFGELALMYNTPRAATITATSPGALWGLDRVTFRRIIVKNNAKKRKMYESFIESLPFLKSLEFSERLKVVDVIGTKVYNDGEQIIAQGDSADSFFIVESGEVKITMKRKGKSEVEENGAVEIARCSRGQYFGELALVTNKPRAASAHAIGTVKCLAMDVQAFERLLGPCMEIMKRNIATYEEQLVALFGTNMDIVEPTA
The depositor's hits bear a star. Shown are actives, neighbours in structure and some others; about 2.1% of the full set was active somewhere.

`Cc1c(OCC(=O)NCC2CCC(C(=O)O)CC2)ccc2c3c(c(=O)oc12)CCC3` (stereo unspecified) gave IMP-1 inhibitor -4.3, PKA-R1A act -2.5, VIM-2 inh 9.4*, bovine MsrA act -1.6, MsrA inh 2.4 and PKA-R2B act 1.8.
Screening COc1ccc2c(c1OC)c(=O)n1c3ccc(OC(C)C(=O)NCCCN4CCOCC4)cc3c3ccnc2c31 (stereo unspecified) returned IMP-1 inhibitor -1.5, PKA-R1A act -14.0, VIM-2 inh 11.4*, bovine MsrA act -1.9 and PKA-R2B act -3.0.
For CC1(C(=O)NS(=O)(=O)c2ccccc2Cl)CCN1C(=O)Cc1ccc(Cl)cc1Cl (stereo unspecified) the results were bovine MsrA act -7.0 and MsrA inh -0.7.
For CC(=O)NC12CC3CC(C1)CC(C(=O)N1CCN(S(=O)(=O)c4cccc(C(F)(F)F)c4)CC1)(C3)C2 the results were PKA-R1A act 4.2, bovine MsrA act -2.5, MsrA inh 0.8 and PKA-R2B act 2.3.
`COc1cccc(OCCNc2cc(N3CCCCC3)ccc2[N+](=O)[O-])c1` gave IMP-1 inhibitor 46.9*, PKA-R1A act 7.0, VIM-2 inh 0.8, bovine MsrA act -2.8, MsrA inh 0.9 and PKA-R2B act -2.8.
`O=C(CSC1=NCCS1)NC(c1ccccc1)c1ccccc1` gave IMP-1 inhibitor -1.0, PKA-R1A act 18.9*, VIM-2 inh -1.9, bovine MsrA act -1.5, MsrA inh -0.7 and PKA-R2B act 3.4.
COC(=O)[C@]12C[C@H](CC(=O)N3CCCC3)C(=O)N(CCC3=CCCCC3)C1=C[C@H](COCc1ccccc1)O[C@@H]2C was read as MsrA inh 0.9.
Screening O=C(O)c1ccc(S(=O)(=O)NN=Cc2c[nH]c3ccccc23)cc1 returned PKA-R1A act 1.0, bovine MsrA act -15.6, MsrA inh 2.1 and PKA-R2B act -1.9.
COc1ccc(/C=C2\Oc3cc(OCC(=O)N4CCC[C@H]4C(=O)O)ccc3C2=O)c(OC)c1 was read as IMP-1 inhibitor -0.9, PKA-R1A act 3.2, VIM-2 inh 0.9, bovine MsrA act -2.9 and PKA-R2B act 4.7.
For COc1ccc(NC(=S)NCc2cccs2)cc1 the results were IMP-1 inhibitor -1.7, PKA-R1A act 5.6, VIM-2 inh 0.7, bovine MsrA act -0.3, MsrA inh -0.3 and PKA-R2B act -1.0.
For COCCNc1c2c(c(C#N)c3nc4ccccc4n13)CCCC2 the results were IMP-1 inhibitor -3.8, PKA-R1A act 5.3, VIM-2 inh 7.7, bovine MsrA act -2.1, MsrA inh 1.2 and PKA-R2B act 7.2.
Screening O=C(Nc1scc(-c2cccs2)c1C(=O)O)c1cccs1 returned IMP-1 inhibitor 15.3*, PKA-R1A act -3.7, VIM-2 inh 2.7, bovine MsrA act -5.6, MsrA inh 2.4 and PKA-R2B act 1.8.
COc1ccccc1-c1n[nH]c(=S)n1N was read as IMP-1 inhibitor -2.8, PKA-R1A act 0.7, VIM-2 inh 0.6, bovine MsrA act -2.7, MsrA inh -0.4 and PKA-R2B act 3.4.
COC(=O)C(CCC(=O)CN1C(=O)c2ccccc2C1=O)N1C(=O)c2ccccc2C1=O (stereo unspecified) was read as PKA-R1A act 17.6, bovine MsrA act -2.5, MsrA inh 0.0 and PKA-R2B act -0.9.
`O=C(O)c1ccc2cccnc2c1O` gave IMP-1 inhibitor -0.3, PKA-R1A act -2.0, VIM-2 inh 10.2*, bovine MsrA act -1.1, MsrA inh 0.7 and PKA-R2B act 0.6.
CCn1c(N2CCN(Cc3ccc([N+](=O)[O-])cc3)CC2)nc2ccccc21 was read as IMP-1 inhibitor 23.4*, PKA-R1A act 7.2, VIM-2 inh -0.9, bovine MsrA act -2.5, MsrA inh 0.6 and PKA-R2B act 13.1.
`CCN1CCN(c2ccc(NC(=O)c3ccc4c(c3)[nH]c(=O)n4Cc3ccc(F)cc3)cc2)CC1` gave IMP-1 inhibitor -1.7, PKA-R1A act 6.2, VIM-2 inh 9.2*, bovine MsrA act -1.0, MsrA inh 1.7 and PKA-R2B act -5.5.
O=C1C=CC(=O)N1c1ccc(OC(F)F)cc1 was read as IMP-1 inhibitor -1.9, PKA-R1A act 0.4, VIM-2 inh -3.3, bovine MsrA act -17.5, MsrA inh 46.6* and PKA-R2B act 0.0.

Assay outcomes: PubChem, The Scripps Research Institute Molecular Screening Center
